Test results: ChEMBL document CHEMBL4219103, “Design and synthesis of 1,4-substituted 1H-1,2,3-triazolo-quinazolin-4(3H)-ones by Huisgen 1,3-dipolar cycloaddition with PI3Kγ isoform selective activity” (Bioorg Med Chem Lett, 2018)
pIC50: −log10 of the molar value. Calls of active or inactive are those of the source. The rule behind the calls is not given here.

Assays:
COLO 205 = assay: Antiproliferative activity against human COLO205 cells after 24 to 48 hrs by MTT assay; type: functional, cell-based
HCT-116 = assay: Antiproliferative activity against human HCT116 cells after 24 to 48 hrs by MTT assay; type: functional, cell-based
[1] = Antiproliferative activity against human FR2 cells after 24 to 48 hrs by MTT assay; type: cell-based
MCF7 = assay: Antiproliferative activity against human MCF7 cells after 24 to 48 hrs by MTT assay; type: functional, cell-based
HL-60 [2] = assay: Antiproliferative activity against human HL60 cells after 24 to 48 hrs by MTT assay; type: functional, cell-based
A549 = assay: Antiproliferative activity against human A549 cells after 24 to 48 hrs by MTT assay; type: functional, cell-based
[3] = target: T1, Phosphatidylinositol 4,5-bisphosphate 3-kinase catalytic subunit delta isoform (Homo sapiens, UniProt O00329); assay: Inhibition of PI3K-delta (unknown origin) by cell free biochemical assay
T1 sequence (O00329 whole entry): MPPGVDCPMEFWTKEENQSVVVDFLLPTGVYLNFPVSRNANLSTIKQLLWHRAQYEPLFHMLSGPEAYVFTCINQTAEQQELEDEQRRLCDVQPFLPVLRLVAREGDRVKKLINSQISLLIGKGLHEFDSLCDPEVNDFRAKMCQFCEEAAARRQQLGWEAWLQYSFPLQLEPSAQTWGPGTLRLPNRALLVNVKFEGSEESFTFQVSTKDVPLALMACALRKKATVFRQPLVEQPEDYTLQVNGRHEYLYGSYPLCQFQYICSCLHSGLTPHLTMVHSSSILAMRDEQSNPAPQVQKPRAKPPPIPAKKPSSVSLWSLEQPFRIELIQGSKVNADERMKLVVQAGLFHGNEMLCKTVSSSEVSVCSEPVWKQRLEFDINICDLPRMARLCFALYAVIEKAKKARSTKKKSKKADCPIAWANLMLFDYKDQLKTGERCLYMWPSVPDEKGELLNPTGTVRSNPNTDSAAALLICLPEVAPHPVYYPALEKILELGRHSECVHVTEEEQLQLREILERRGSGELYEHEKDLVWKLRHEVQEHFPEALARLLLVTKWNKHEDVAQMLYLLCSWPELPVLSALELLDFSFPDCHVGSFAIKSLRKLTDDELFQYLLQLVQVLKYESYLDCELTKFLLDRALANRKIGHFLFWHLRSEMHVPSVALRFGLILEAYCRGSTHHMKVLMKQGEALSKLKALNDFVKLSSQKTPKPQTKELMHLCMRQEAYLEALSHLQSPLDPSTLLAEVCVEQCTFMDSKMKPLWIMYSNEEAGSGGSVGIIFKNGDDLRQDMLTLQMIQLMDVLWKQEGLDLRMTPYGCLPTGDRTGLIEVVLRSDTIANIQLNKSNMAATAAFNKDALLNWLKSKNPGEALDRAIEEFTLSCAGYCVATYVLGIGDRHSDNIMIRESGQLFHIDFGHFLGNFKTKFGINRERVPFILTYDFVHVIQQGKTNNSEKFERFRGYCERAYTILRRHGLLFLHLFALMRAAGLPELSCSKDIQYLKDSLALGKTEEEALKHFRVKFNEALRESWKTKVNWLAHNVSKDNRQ

[4] = target: Phosphatidylinositol 4,5-bisphosphate 3-kinase catalytic subunit alpha isoform (Homo sapiens, UniProt P42336); assay: Inhibition of PI3K-alpha (unknown origin) by cell free biochemical assay
Chain of Phosphatidylinositol 4,5-bisphosphate 3-kinase catalytic subunit alpha isoform (P42336 whole entry, canonical isoform): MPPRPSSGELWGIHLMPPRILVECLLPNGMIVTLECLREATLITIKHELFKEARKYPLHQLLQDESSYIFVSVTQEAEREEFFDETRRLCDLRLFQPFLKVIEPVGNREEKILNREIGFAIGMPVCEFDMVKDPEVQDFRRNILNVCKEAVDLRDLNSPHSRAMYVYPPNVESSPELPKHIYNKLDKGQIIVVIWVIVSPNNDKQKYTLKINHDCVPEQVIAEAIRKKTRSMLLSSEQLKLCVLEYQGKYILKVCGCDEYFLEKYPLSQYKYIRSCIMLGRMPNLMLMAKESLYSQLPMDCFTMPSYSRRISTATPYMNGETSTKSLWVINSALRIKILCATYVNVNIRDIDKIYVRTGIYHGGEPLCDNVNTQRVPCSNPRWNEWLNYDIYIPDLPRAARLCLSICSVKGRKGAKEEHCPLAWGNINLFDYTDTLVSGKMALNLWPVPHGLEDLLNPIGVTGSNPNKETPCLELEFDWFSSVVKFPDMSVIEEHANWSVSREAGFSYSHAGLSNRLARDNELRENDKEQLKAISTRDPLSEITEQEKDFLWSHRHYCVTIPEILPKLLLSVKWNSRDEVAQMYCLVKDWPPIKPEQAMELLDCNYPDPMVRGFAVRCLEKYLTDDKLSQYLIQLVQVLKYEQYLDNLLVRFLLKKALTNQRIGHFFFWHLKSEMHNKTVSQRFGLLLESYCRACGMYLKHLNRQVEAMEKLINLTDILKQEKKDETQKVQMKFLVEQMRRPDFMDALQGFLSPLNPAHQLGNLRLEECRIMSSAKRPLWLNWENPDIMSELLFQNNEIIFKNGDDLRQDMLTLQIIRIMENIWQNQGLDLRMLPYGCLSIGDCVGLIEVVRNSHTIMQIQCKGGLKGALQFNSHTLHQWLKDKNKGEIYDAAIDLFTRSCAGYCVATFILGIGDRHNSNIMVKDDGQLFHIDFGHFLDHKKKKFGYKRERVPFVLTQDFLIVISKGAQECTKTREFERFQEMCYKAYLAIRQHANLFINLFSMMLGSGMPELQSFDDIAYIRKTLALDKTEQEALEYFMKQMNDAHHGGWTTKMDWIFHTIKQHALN

Homo sapiens = organism: Homo sapiens; assay: Selectivity index, ratio of IC50 for PI3K-delta (unknown origin) to IC50 for PI3K-gamma (unknown origin)
[5] = target: Phosphatidylinositol 4,5-bisphosphate 3-kinase catalytic subunit beta isoform (Homo sapiens, UniProt P42338); assay: Inhibition of PI3K-beta (unknown origin) by cell free biochemical assay
Chain of Phosphatidylinositol 4,5-bisphosphate 3-kinase catalytic subunit beta isoform (P42338 whole entry, canonical isoform): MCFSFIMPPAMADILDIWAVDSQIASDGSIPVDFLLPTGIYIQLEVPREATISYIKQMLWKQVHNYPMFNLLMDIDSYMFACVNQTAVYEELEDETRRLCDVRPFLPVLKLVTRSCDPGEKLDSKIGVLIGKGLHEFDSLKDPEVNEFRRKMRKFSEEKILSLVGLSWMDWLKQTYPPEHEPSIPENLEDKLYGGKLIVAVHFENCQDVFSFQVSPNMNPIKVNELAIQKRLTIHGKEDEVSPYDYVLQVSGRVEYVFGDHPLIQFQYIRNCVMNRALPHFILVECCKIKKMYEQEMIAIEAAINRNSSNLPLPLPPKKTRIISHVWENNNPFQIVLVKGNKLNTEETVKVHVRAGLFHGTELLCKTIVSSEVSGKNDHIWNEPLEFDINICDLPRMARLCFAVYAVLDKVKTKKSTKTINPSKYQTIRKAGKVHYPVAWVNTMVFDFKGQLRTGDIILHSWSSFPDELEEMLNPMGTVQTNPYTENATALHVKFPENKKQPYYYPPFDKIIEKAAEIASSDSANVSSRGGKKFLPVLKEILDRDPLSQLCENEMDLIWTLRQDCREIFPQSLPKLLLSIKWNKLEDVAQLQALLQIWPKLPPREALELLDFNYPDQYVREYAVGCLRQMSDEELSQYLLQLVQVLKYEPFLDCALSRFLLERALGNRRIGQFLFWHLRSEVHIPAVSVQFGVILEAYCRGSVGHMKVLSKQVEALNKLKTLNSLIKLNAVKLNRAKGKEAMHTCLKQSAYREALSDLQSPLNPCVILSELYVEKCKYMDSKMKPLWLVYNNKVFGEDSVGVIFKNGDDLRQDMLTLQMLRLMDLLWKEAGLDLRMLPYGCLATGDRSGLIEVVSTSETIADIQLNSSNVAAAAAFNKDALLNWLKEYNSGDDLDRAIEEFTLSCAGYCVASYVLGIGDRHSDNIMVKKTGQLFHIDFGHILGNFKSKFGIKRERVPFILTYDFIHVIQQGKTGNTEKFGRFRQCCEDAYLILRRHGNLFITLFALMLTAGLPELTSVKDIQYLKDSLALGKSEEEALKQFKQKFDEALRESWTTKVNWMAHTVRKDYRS

HL-60 [6] = assay: Downregulation of p110beta protein expression levels in human HL60 cells at 1 uM after 2 hrs by Western blot analysis; type: functional, cell-based
In short: (§1)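 HL-60 cells were exposed to test agent at 1 µM for short time intervals, including 2 h. Expression of the p110α, p110β, p110δ and p110γ isoforms was then assessed by western blotting. p110γ blots were also quantified by densitometry at each time point.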

HL-60 [7] = assay: Downregulation of p110gamma protein expression levels in human HL60 cells at 1 uM after 2 hrs by Western blot analysis relative to control; type: functional; in short: as §1
[8] = target: Phosphatidylinositol 4,5-bisphosphate 3-kinase catalytic subunit gamma isoform (Homo sapiens, UniProt P48736); assay: Inhibition of PI3K-gamma (unknown origin) by cell free biochemical assay
Chain of Phosphatidylinositol 4,5-bisphosphate 3-kinase catalytic subunit gamma isoform (P48736 whole entry, canonical isoform): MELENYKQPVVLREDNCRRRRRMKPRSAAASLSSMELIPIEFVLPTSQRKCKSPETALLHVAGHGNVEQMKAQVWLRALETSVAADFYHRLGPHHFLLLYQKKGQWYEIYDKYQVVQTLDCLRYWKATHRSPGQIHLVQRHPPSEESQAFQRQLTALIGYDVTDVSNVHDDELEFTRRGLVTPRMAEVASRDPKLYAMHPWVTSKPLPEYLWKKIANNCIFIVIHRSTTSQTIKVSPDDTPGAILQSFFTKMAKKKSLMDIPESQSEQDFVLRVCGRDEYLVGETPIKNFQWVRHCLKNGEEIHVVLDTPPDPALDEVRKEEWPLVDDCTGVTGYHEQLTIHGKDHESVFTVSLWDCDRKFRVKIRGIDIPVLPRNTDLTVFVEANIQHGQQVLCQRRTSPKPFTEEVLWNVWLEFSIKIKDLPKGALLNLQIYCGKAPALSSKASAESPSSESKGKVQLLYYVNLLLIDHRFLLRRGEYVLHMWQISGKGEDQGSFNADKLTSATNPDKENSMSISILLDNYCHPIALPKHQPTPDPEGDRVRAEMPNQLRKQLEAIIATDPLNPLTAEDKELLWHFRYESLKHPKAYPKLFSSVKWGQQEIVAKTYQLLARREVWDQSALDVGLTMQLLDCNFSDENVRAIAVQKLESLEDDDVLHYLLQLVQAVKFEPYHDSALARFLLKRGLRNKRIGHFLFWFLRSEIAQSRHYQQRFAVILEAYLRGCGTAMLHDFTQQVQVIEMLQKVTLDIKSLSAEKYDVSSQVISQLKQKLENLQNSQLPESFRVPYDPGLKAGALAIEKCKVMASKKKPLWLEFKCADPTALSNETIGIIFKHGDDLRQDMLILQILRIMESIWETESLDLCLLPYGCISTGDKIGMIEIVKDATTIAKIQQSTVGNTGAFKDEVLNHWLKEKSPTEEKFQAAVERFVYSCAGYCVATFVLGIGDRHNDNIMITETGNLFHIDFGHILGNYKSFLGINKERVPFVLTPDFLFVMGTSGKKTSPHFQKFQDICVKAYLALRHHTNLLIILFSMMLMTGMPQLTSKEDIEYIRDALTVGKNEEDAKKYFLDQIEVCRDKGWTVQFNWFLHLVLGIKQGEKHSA

HL-60 [9] = assay: Downregulation of p110delta protein expression levels in human HL60 cells at 1 uM after 2 hrs by Western blot analysis; type: functional, cell-based; in short: as §1
HL-60 [10] = assay: Downregulation of p110alpha protein expression levels in human HL60 cells at 1 uM after 2 hrs by Western blot analysis; type: functional, cell-based; in short: as §1

Row | SMILES | pIC50 (COLO 205) | pIC50 (HCT-116) | pIC50 [1] | pIC50 (MCF7) | pIC50 (HL-60 [2]) | pIC50 (A549) | pIC50 [3] | pIC50 [4] | Ratio IC50 (Homo sapiens) | pIC50 [5] | Activity (HL-60 [6]) | Activity (HL-60 [7]) | pIC50 [8] | Activity (HL-60 [9]) | Activity (HL-60 [10])
1 | Cc1ccccc1-n1c(Cn2cc(-c3ccc(-c4ccccc4)cc3)nn2)nc2cccc(C)c2c1=O | < 5.00 | < 5.00 | < 5.00 | < 5.00 | < 5.00 | < 5.00 |  |  |  |  |  |  |  |  | 
2 | Cc1ccccc1-n1c(Cn2cc(-c3ccc(-c4ccccc4)cc3)nn2)nc2ccccc2c1=O | < 5.00 | < 5.00 | < 5.00 | < 5.00 | < 5.00 | < 5.00 |  |  |  |  |  |  |  |  | 
3 | Cc1ccccc1-n1c(Cn2cnc3c(N)ncnc32)nc2cccc(C)c2c1=O | < 5.00 | < 5.00 | < 5.00 | < 5.00 | 6.00 | < 5.00 |  |  |  |  |  |  |  |  | 
4 | Cc1cc(OCc2cn(Cc3nc4cccc(C)c4c(=O)n3-c3ccccc3C)nn2)ccc1Cl | < 5.00 | < 5.00 | < 5.00 | < 5.00 | < 5.00 | < 5.00 |  |  |  |  |  |  |  |  | 
5 | Cc1ccccc1-n1c(Cn2cc(COc3cccc(F)c3)nn2)nc2ccccc2c1=O | < 5.00 | < 5.00 | < 5.00 | < 5.00 | < 5.00 | < 5.00 |  |  |  |  |  |  |  |  | 
6 | Cc1ccccc1-n1c(Cn2cc(CNS(=O)(=O)c3ccccc3)nn2)nc2cccc(C)c2c1=O | < 5.00 | < 5.00 | < 5.00 | < 5.00 | < 5.00 | < 5.00 |  |  |  |  |  |  |  |  | 
7 | Cc1ccccc1-n1c(Cn2cc(-c3ccccc3)nn2)nc2cccc(C)c2c1=O | < 5.00 | < 5.00 | < 5.00 | < 5.00 | 6.00 | < 5.00 | 5.30 | 3.60 | 5 | 3.37 | inactive | >50% | 6.00 | inactive | inactive
8 | COc1ccc(-c2cn(Cc3nc4cccc(C)c4c(=O)n3-c3ccccc3C(F)(F)F)nn2)c(C)c1 | < 5.00 | < 5.00 | < 5.00 | < 5.00 | < 5.00 | < 5.00 |  |  |  |  |  |  |  |  | 
9 | Cc1cccc2nc(Cn3cc(-c4ccccc4)nn3)n(-c3ccccc3C(F)(F)F)c(=O)c12 | < 5.00 | < 5.00 | < 5.00 | < 5.00 | < 5.00 | < 5.00 |  |  |  |  |  |  |  |  | 
10 | Cc1ccccc1-n1c(Cn2cc(-c3ccccc3)nn2)nc2ccccc2c1=O | < 5.00 | < 5.00 | < 5.00 | < 5.00 | < 5.00 | < 5.00 |  |  |  |  |  |  |  |  | 
11 | Cc1ccccc1-n1c(Cn2cc(-c3cc(C(F)(F)F)cc(C(F)(F)F)c3)nn2)nc2ccccc2c1=O | < 5.00 | < 5.00 | < 5.00 | < 5.00 | < 5.00 | < 5.00 |  |  |  |  |  |  |  |  | 
12 | Cc1ccccc1-n1c(Cn2cc(CNS(=O)(=O)c3ccc(F)cc3F)nn2)nc2cccc(C)c2c1=O | < 5.00 | < 5.00 | < 5.00 | < 5.00 | < 5.00 | < 5.00 |  |  |  |  |  |  |  |  | 
13 | Cc1cccc(OCc2cn(Cc3nc4ccccc4c(=O)n3-c3ccccc3C)nn2)c1 | < 5.00 | < 5.00 | < 5.00 | < 5.00 | < 5.00 | < 5.00 |  |  |  |  |  |  |  |  | 
14 | Cc1ccccc1-n1c(Cn2cc(-c3ccc(Br)cc3)nn2)nc2cccc(C)c2c1=O | < 5.00 | < 5.00 | < 5.00 | < 5.00 | < 5.00 | < 5.00 |  |  |  |  |  |  |  |  | 
15 | Cc1ccccc1-n1c(Cn2cc(-c3ccc(Br)cc3)nn2)nc2ccccc2c1=O | < 5.00 | < 5.00 | < 5.00 | < 5.00 | < 5.00 | < 5.00 |  |  |  |  |  |  |  |  | 
16 | Cc1ccccc1-n1c(Cn2cc(-c3ccccc3C(F)(F)F)nn2)nc2ccccc2c1=O | < 5.00 | < 5.00 | < 5.00 | < 5.00 | < 5.00 | < 5.00 |  |  |  |  |  |  |  |  | 
17 | Cc1ccc(NCc2cn(Cc3nc4cccc(C)c4c(=O)n3-c3ccccc3C(F)(F)F)nn2)cc1C | < 5.00 | < 5.00 | < 5.00 | < 5.00 | < 5.00 | < 5.00 |  |  |  |  |  |  |  |  | 
18 | Cc1ccccc1-n1c(Cn2cc(-c3ccccc3C(F)(F)F)nn2)nc2cccc(C)c2c1=O | < 5.00 | < 5.00 | < 5.00 | < 5.00 | < 5.00 | < 5.00 |  |  |  |  |  |  |  |  | 
19 | Cc1cccc2nc(Cn3cc(-c4cccnc4)nn3)n(-c3ccccc3C(F)(F)F)c(=O)c12 | < 5.00 | < 5.00 | < 5.00 | < 5.00 | < 5.00 | < 5.00 |  |  |  |  |  |  |  |  | 
20 | Cc1ccccc1-n1c(Cn2cc(-c3ccccc3F)nn2)nc2ccccc2c1=O | < 5.00 | < 5.00 | < 5.00 | < 5.00 | < 5.00 | < 5.00 |  |  |  |  |  |  |  |  | 
21 | COc1ccc(OCc2cn(Cc3nc4ccccc4c(=O)n3-c3ccccc3C)nn2)cc1 | < 5.00 | < 5.00 | < 5.00 | < 5.00 | < 5.00 | < 5.00 |  |  |  |  |  |  |  |  | 
22 | Cc1ccccc1-n1c(Cn2cc(-c3ccc(OC(F)(F)F)cc3)nn2)nc2cccc(C)c2c1=O | < 5.00 | < 5.00 | < 5.00 | < 5.00 | < 5.00 | < 5.00 |  |  |  |  |  |  |  |  | 
23 | COc1ccc(-c2cn(Cc3nc4cccc(C)c4c(=O)n3-c3ccccc3C)nn2)c(C)c1 | < 5.00 | < 5.00 | < 5.00 | < 5.00 | 6.00 | < 5.00 | 5.00 | 3.54 | 3 | 3.45 | inactive | >50% | 5.52 | inactive | inactive
24 | Cc1ccccc1-n1c(Cn2cc(-c3ccccc3F)nn2)nc2cccc(C)c2c1=O | < 5.00 | < 5.00 | < 5.00 | < 5.00 | < 5.00 | < 5.00 |  |  |  |  |  |  |  |  | 
25 | Cc1ccc(-c2cn(Cc3nc4cccc(C)c4c(=O)n3-c3ccccc3C)nn2)cc1 | < 5.00 | < 5.00 | < 5.00 | < 5.00 | < 5.00 | < 5.00 |  |  |  |  |  |  |  |  | 
26 | COc1ccc(S(=O)(=O)NCc2cn(Cc3nc4ccccc4c(=O)n3-c3ccccc3C)nn2)cc1 | < 5.00 | < 5.00 | < 5.00 | < 5.00 | < 5.00 | < 5.00 |  |  |  |  |  |  |  |  | 
27 | Cc1ccccc1-n1c(Cn2cc(-c3cccnc3)nn2)nc2cccc(C)c2c1=O | < 5.00 | < 5.00 | < 5.00 | < 5.00 | < 5.00 | < 5.00 |  |  |  |  |  |  |  |  | 
